Measurements as given in ChEMBL document CHEMBL2380256, “Discovery of novel Jak2-Stat pathway inhibitors with extended residence time on target” (Bioorg Med Chem Lett, 2013).
One block for each molecule: values may come before it. The source made the active and inactive calls. The rule behind the calls is not given here.

What was measured:
[1] = molecular target: T1, Tyrosine-protein kinase JAK3 (Homo sapiens, UniProt P52333); assay: Inhibition of JAK3 (unknown origin) using biotinylated poly-EY peptide as substrate after 60 mins by HTRF assay
T1 sequence (P52333 whole entry): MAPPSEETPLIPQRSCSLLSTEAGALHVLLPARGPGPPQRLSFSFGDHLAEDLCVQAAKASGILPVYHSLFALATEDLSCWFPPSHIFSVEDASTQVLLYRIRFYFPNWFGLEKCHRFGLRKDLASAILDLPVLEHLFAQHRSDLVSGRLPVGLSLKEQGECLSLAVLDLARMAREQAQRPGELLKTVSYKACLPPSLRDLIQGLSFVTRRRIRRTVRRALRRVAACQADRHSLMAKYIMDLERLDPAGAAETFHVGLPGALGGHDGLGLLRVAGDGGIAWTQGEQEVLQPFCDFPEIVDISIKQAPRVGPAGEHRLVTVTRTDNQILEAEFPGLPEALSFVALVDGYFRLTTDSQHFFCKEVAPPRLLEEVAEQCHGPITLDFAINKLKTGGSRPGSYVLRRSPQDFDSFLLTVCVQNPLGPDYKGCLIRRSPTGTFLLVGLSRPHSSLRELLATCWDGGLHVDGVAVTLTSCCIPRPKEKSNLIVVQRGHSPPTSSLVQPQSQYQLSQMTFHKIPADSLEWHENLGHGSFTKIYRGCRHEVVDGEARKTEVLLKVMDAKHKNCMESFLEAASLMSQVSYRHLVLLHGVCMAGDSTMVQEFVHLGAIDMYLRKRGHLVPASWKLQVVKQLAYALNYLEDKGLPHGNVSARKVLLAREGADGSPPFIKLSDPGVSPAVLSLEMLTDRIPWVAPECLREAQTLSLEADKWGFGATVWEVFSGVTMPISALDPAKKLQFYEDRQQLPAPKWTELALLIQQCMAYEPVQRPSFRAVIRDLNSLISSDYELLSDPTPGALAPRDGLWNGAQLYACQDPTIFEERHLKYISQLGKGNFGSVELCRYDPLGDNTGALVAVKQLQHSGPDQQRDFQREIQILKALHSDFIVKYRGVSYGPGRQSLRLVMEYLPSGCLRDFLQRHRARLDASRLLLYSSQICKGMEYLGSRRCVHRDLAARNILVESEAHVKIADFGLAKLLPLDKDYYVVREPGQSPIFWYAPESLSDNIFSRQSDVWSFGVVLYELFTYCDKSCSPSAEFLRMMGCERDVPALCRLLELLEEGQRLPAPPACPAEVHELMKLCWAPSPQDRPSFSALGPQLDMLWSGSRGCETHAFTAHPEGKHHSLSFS

[2] = Growth inhibition of mouse BA/F3 cells transfected with JAK2 TEL domain after 24 hrs by Alamar Blue assay; format: functional; settings: BaF3, 24 h
[3] = molecular target: T2, Tyrosine-protein kinase JAK2 (Homo sapiens, UniProt O60674); assay: Inhibition of JAK2 (unknown origin) using biotinylated TYK2 peptide as substrate after 60 mins
T2 sequence (O60674 whole entry, the tested form may be a part): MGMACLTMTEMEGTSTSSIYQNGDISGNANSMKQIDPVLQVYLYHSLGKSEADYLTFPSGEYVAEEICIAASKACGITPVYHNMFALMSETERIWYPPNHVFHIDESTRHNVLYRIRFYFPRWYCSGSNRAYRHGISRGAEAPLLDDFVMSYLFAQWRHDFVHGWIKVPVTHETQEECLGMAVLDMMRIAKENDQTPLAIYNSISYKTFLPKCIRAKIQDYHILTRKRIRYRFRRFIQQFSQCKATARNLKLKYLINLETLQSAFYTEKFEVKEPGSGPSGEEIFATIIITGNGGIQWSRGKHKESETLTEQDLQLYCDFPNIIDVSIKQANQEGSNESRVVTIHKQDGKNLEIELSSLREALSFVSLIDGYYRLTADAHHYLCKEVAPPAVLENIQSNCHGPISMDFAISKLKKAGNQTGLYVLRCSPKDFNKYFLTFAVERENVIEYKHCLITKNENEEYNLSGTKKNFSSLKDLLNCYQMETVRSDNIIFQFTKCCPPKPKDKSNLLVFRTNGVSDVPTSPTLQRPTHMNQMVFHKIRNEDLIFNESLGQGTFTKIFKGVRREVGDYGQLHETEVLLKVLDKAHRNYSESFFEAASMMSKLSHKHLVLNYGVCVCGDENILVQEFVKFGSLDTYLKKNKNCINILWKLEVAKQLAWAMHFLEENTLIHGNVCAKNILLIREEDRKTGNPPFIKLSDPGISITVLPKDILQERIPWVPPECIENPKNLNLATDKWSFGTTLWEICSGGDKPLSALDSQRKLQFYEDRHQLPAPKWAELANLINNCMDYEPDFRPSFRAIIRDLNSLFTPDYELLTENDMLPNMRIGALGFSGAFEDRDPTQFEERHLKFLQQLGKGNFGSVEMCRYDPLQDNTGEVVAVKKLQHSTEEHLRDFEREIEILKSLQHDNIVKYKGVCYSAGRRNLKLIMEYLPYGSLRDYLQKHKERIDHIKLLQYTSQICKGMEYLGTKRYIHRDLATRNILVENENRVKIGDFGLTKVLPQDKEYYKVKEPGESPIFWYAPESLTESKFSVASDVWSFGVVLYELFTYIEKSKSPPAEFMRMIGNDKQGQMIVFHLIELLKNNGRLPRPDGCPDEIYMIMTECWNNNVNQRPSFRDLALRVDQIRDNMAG

[4] = Growth inhibition of mouse BA/F3 cells transfected with JAK3 TEL domain after 24 hrs by Alamar Blue assay; format: functional, cell-based; settings: BaF3, 24 h, read-out: GI50
[5] = Growth inhibition of human UKE1 cells harboring JAK2 V617F mutant after 2 days by [3H]-thymidine incorporation assay; format: functional
SET-2 = assay: Growth inhibition of human SET2 harboring JAK2 V617F mutant after 24 hrs by Alamar Blue assay; format: functional; settings: SET-2, 24 h
Mus musculus [6] = assay: In vivo inhibition of JAK2 TEL domain (unknown origin) transfected in mouse Ba/F3 cells allografted in nude mouse assessed as inhibition of STAT5 phosphorylation at 5 mg/kg, po qd after 6 hrs; format: functional, organism-based; design: dose 5 mg/kg; settings: BaF3
In short: (§1)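 Female nude mice implanted intravenously with Ba/F3 TEL-JAK2 cells on day 0 and given a single oral dose on day 10. pStat5 was measured at the stated times post-dose. % inhibition was scaled between vehicle and a control inhibitor as maximum and minimum, with n = 3 per dose and time point, reported as mean ±SD.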

[7] = Total plasma concentration in nude mouse allografted with mouse Ba/F3 cells expressing JAK2 TEL domain at 5 mg/kg, po qd measured at 6 hrs; format: ADME, organism-based, BaF3; design: dose 5 mg/kg, route oral
In short: (§2)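 Female nude mice implanted intravenously with Ba/F3 TEL-JAK2 cells on day 0 and dosed orally on day 10. Total plasma drug concentration was measured at the stated times post-dose, averaged over n = 3 per dose and time point.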

[8] = Volume of distribution at steady state in Han Wistar rat at 10 mg/kg, po and 3 mg/kg, iv; format: ADME, organism-based; settings: in vivo, read-out: Vdss
[9] = AUC in CD1 mouse at 10 mg/kg, po and 3 mg/kg, iv; format: ADME, organism-based; settings: plasma
In short: (§3)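 Single-dose PK: female CD-1 mice and male Han Wistar rats, 10 mg/kg po in 0.1% HPMC and 3 mg/kg iv in DMA/PEG/saline 40/40/20.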

[10] = Oral bioavailability in Han Wistar rat at 10 mg/kg; format: ADME, organism-based; settings: in vivo
In short: (§4)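 Oral bioavailability in female CD-1 mice and male Han Wistar rats: 10 mg/kg po (0.1% HPMC) versus 3 mg/kg iv (DMA/PEG/saline 40/40/20). %F = (AUCpo × DoseIV)/(AUCIV × Dosepo) × 100.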

[11] = Total plasma concentration in nude mouse allografted with mouse Ba/F3 cells expressing JAK2 TEL domain at 10 mg/kg, po qd measured at 6 hrs; format: ADME, organism-based, BaF3; design: dose 10 mg/kg, route oral; in short: as §2
Mus musculus [12] = assay: In vivo inhibition of JAK2 TEL domain (unknown origin) transfected in mouse Ba/F3 cells allografted in nude mouse assessed as inhibition of STAT5 phosphorylation at 10 mg/kg, po qd after 6 hrs relative to vehicle-treated control; format: functional; settings: BaF3, 6 h; in short: as §1
[13] = Volume of distribution at steady state in CD1 mouse at 10 mg/kg, po and 3 mg/kg, iv; format: ADME, organism-based; settings: in vivo, read-out: Vdss; in short: as §3
[14] = Oral bioavailability in beagle dog at 5 mg/kg; format: ADME, organism-based, Canis lupus familiaris; settings: in vivo
In short: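 Male Beagle dogs received 5 mg/kg po (0.1% HPMC) and 2.5 mg/kg iv (HP-β-CD). %F = (AUCpo × DoseIV)/(AUCIV × Dosepo) × 100.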

[15] = Total plasma concentration in nude mouse allografted with mouse Ba/F3 cells expressing JAK2 TEL domain at 10 mg/kg, po qd measured at 2 hrs; format: ADME, organism-based, BaF3; design: dose 10 mg/kg, route oral; in short: as §2
[16] = Fraction unbound in nude mouse plasma allografted with mouse Ba/F3 cells expressing JAK2 TEL domain at 5 to 10 mg/kg, po qd after 6 hrs; format: ADME, organism-based, BaF3; design: dose 5-10 mg/kg, route oral
[17] = AUC in beagle dog at 5 mg/kg, po and […] mg/kg, iv; format: ADME, organism-based, Canis lupus familiaris; settings: plasma
[18] = Clearance in beagle dog at 5 mg/kg, po and […] mg/kg, iv; format: ADME, organism-based, Canis lupus familiaris; settings: in vivo, 2.5 mg/kg
[19] = Total plasma concentration in nude mouse allografted with mouse Ba/F3 cells expressing JAK2 TEL domain at 5 mg/kg, po qd measured at 2 hrs; format: ADME, organism-based, BaF3; design: dose 5 mg/kg, route oral; in short: as §2
[20] = Oral bioavailability in CD1 mouse at 10 mg/kg; format: ADME, organism-based; settings: in vivo; in short: as §4
[21] = molecular target: T2, Tyrosine-protein kinase JAK2; assay: Competitive inhibition of JAK2 (unknown origin)
[22] = Clearance in CD1 mouse at 10 mg/kg, po and 3 mg/kg, iv; format: ADME, organism-based; settings: in vivo; in short: as §3
[23] = AUC in Han Wistar rat at 10 mg/kg, po and 3 mg/kg, iv; format: ADME, organism-based; settings: plasma; in short: as §3
[24] = Volume of distribution at steady state in beagle dog at 5 mg/kg, po and 2.5 mg/kg, iv; format: ADME, organism-based, Canis lupus familiaris; settings: in vivo, read-out: Vdss
In short: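 Male Beagle dogs. Oral 5 mg/kg in 0.1% HPMC; intravenous 2.5 mg/kg in HP-β-CD.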

[25] = Clearance in Han Wistar rat at 10 mg/kg, po and 3 mg/kg, iv; format: ADME, organism-based; settings: in vivo; in short: as §3
Hepatocyte = assay: Metabolic stability in human hepatocytes measured per 10^6 cells; format: ADME, cell-based
Homo sapiens = organism: Homo sapiens; assay: Selectivity ratio of IC50 for JAK3 (unknown origin) to IC50 for JAK2 (unknown origin)
In short: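 Jak2 and Jak3 enzyme IC50s determined at 5 mM ATP; the ratio is the Jak3 IC50 divided by the Jak2 IC50.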

Compound: Cc1cc(Nc2nc(N[C@@H](C)c3ncc(F)cn3)cc(N3CCOCC3)n2)n[nH]1
IC50 [1]: 95 nM | GI50 [2]: 58 nM | IC50 [3]: 5 nM

Compound: Cc1cc(Nc2nc(N[C@@H](C)c3ccc(F)cn3)c(F)c(N3CCN(C)CC3)n2)n[nH]1
IC50 [1]: 15 nM | GI50 [4]: 380 nM

Compound: Cc1cc(Nc2nc(O[C@@H](C)c3ncc(F)cc3F)c(F)c(N3CCOCC3)n2)n[nH]1
IC50 [1]: 45 nM | GI50 [2]: 10 nM | GI50 [4]: 430 nM | GI50 [5]: 30 nM | GI50 (SET-2): 18 nM | IC50 [3]: 4 nM

Compound: Cc1cc(Nc2nc(N[C@@H](C)c3ncc(F)cn3)nc(N3CCOCC3)c2F)n[nH]1
Ratio IC50 (Homo sapiens): > 10000

Compound: Cc1cc(Nc2nc(N[C@@H](C)c3ccc(F)cn3)c(F)c(N3CCOCC3)n2)n[nH]1
IC50 [1]: 262 nM | GI50 [2]: 19 nM | GI50 [4]: 850 nM | IC50 [3]: 6 nM

The next lines start with results.

concentration at 6 h [7]: 180 ng/mL | Vd [8]: 1.6 L/kg | AUC [9]: 14.7 µM·h | bioavailability [10]: 74% | IC50 [1]: 20 nM | concentration at 6 h [11]: 246 ng/mL | Vd [13]: 1.4 L/kg | bioavailability [14]: 56% | concentration at 2 h [15]: 551 ng/mL | fraction unbound at 6 h [16]: 0.16 | AUC [17]: 8.5 µM·h | clearance [18]: 13 mL/min/kg | concentration at 2 h [19]: 325 ng/mL | bioavailability [20]: 64% | Ki [21]: 0.72 nM | clearance [22]: 17 mL/min/kg | AUC [23]: 27.5 µM·h | Vd [24]: 2.4 L/kg | IC50 [3]: < 3 nM | clearance [25]: 11 mL/min/kg | Stability (Hepatocyte): < 2 µL/min/1e6 cells
Compound: Cc1cc(Nc2nc(O[C@@H](C)c3ncc(F)cn3)c(F)c(N3CCOCC3)n2)n[nH]1
inhibition (Mus musculus [6]): Active | inhibition in vivo at 10 mg/kg (Mus musculus [12]): > 80% | GI50 [2]: 6 nM | GI50 [4]: 690 nM | GI50 [5]: 50 nM | GI50 (SET-2): 78 nM

Ratio IC50 (Homo sapiens): > 10
Compound: Cc1cc(Nc2cc(N3CCOCC3)nc(N[C@@H](C)c3ncc(F)cn3)n2)n[nH]1

IC50 [1]: 87 nM | IC50 [3]: 4 nM
Compound: Cc1cc(Nc2nc(O[C@@H](C)c3ccc(F)cn3)c(F)c(N3CCOCC3)n2)n[nH]1
GI50 [2]: 16 nM | GI50 [4]: 240 nM
